Molecules are shown by their SMILES.

For experiment [1], the system named is Mus musculus. The experiment in a line: Minimum effective dose required for more than 100 IU/mL induction of IFN using mice after peroral administration. The format is functional. The following applies: po, read-out: MED. Summed up:
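Compound dosed orally to mice; IFN measured in plasma in IU/mL. Value is the minimum effective dose in mg/kg, the lowest dose giving more than 100 IU/mL IFN.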

The species entered for experiment [2] is Mus musculus. The experiment in a line: Minimum effective concentration required for more than 1 IU/mL induction of IFN using mice spleen cells. It counts as functional. The following applies: read-out: MEC. A digest of the protocol: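 Mouse spleen cells incubated with compound; IFN released into medium measured in IU/mL. Value is the minimum effective concentration, the lowest concentration giving more than 1 IU/mL IFN.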

For the molecule `CCCCCOc1nc(N)c2nc(O)n(Cc3ccccc3)c2n1`, in the experiment with Mus musculus [1], the minimal effective dose came out at 0.3 mg/kg. Also, in the experiment listed under Mus musculus [2], the minimal effective concentration was 0.01 µM.

Regarding `Nc1nc(N)c2nc(O)n(Cc3ccccc3)c2n1`, the minimal effective concentration in the experiment listed under Mus musculus [2] was found to be 10 µM.

As for `Nc1nc(-c2ccccc2)nc2c1nc(O)n2Cc1ccccc1`, the minimal effective dose with Mus musculus [1] was more than 30 mg/kg. The minimal effective concentration in the experiment filed under Mus musculus [2] was determined as 10 µM.

Regarding `Nc1ncnc2[nH]c(O)nc12`, the minimal effective concentration in the experiment filed under Mus musculus [2] was more than 10 µM.

Consider `Cc1nc(N)c2nc(O)n(Cc3ccccc3)c2n1`, for which the minimal effective dose with Mus musculus [1] is 3 mg/kg. The minimal effective concentration in the experiment listed under Mus musculus [2] is 1 µM.

With `CCNc1nc(N)c2nc(O)n(Cc3ccccc3)c2n1`, in the experiment filed under Mus musculus [2], the minimal effective concentration was 1 µM.

With `CCCOc1nc(N)c2nc(O)n(Cc3ccccc3)c2n1`, the minimal effective dose with Mus musculus [1] stood at 0.3 mg/kg. The minimal effective concentration in the experiment listed under Mus musculus [2] came to 0.01 µM.

In the case of `CCOc1nc(N)c2nc(O)n(Cc3ccccc3)c2n1`, in the experiment on Mus musculus [1], the minimal effective dose stood at 0.3 mg/kg. The minimal effective concentration in the experiment filed under Mus musculus [2] was determined as 0.1 µM.

For the molecule `COc1cccc(Cn2c(O)nc3c(N)ncnc32)c1`, the minimal effective concentration in the experiment filed under Mus musculus [2] stood at 10 µM.

`COc1ccc(Cn2c(O)nc3c(N)ncnc32)cc1`: the minimal effective concentration in the experiment filed under Mus musculus [2] came out at 10 µM.

`COc1nc2c(N)ncnc2n1Cc1ccccc1`: the minimal effective concentration in the experiment filed under Mus musculus [2] is more than 10 µM.

With `Nc1ncnc2c1nc(O)n2Cc1ccc(F)cc1`, in the experiment with Mus musculus [1], the minimal effective dose was determined as 30 mg/kg. Also, the minimal effective concentration in the experiment filed under Mus musculus [2] is 10 µM.

Regarding `Nc1nc(SCc2ccccc2)nc2c1nc(O)n2Cc1ccccc1`, the minimal effective dose with Mus musculus [1] was more than 1 mg/kg. For the same molecule, in the experiment filed under Mus musculus [2], the minimal effective concentration was 0.1 µM.

As for `CCCCOc1nc(N)c2[nH]c(=O)n(Cc3ccccc3)c2n1`, in the experiment with Mus musculus [1], the minimal effective dose was 0.1 mg/kg. For the same molecule, the minimal effective concentration in the experiment listed under Mus musculus [2] amounted to 0.001 µM.

Consider `CCCCc1nc(N)c2nc(O)n(Cc3ccccc3)c2n1`, for which the minimal effective dose with Mus musculus [1] was determined as 0.3 mg/kg. Moreover, the minimal effective concentration in the experiment filed under Mus musculus [2] was determined as 0.03 µM.

Consider `Nc1ncnc2c1nc(Br)n2Cc1ccccc1`, for which the minimal effective concentration in the experiment listed under Mus musculus [2] is more than 10 µM.

Regarding `CCCc1nc(N)c2nc(O)n(Cc3ccccc3)c2n1`, the minimal effective dose with Mus musculus [1] came out at 3 mg/kg. Moreover, the minimal effective concentration in the experiment filed under Mus musculus [2] was 1 µM.

Consider `CCCCNc1nc(N)c2nc(O)n(Cc3ccccc3)c2n1`, for which, in the experiment with Mus musculus [1], the minimal effective dose came to 0.1 mg/kg. For the same molecule, in the experiment listed under Mus musculus [2], the minimal effective concentration came out at 0.1 µM.

In the case of `CCc1nc(N)c2nc(O)n(Cc3ccccc3)c2n1`, the minimal effective dose in the experiment with Mus musculus [1] was found to be 3 mg/kg. Besides, the minimal effective concentration in the experiment filed under Mus musculus [2] was 1 µM.

For the molecule `Cc1nc2c(N)ncnc2n1Cc1ccccc1`, the minimal effective concentration in the experiment filed under Mus musculus [2] is more than 10 µM.

For `Nc1ncnc2c1nc(O)n2-c1ccccc1`, in the experiment listed under Mus musculus [2], the minimal effective concentration was more than 10 µM.

Regarding `CCCCSc1nc(N)c2nc(O)n(Cc3ccccc3)c2n1`, in the experiment with Mus musculus [1], the minimal effective dose worked out at 0.3 mg/kg. In addition, the minimal effective concentration in the experiment listed under Mus musculus [2] is 0.01 µM.

Turning to `CCCCCSc1nc(N)c2nc(O)n(Cc3ccccc3)c2n1`, the minimal effective dose in the experiment with Mus musculus [1] was 1 mg/kg. Further, the minimal effective concentration in the experiment listed under Mus musculus [2] amounted to 10 µM.

As for `Nc1ncnc2c1nc(Cl)n2Cc1ccccc1`, the minimal effective concentration in the experiment filed under Mus musculus [2] is more than 10 µM.

For `CSc1nc(N)c2nc(O)n(Cc3ccccc3)c2n1`, the minimal effective dose in the experiment with Mus musculus [1] is 0.1 mg/kg. Also, in the experiment listed under Mus musculus [2], the minimal effective concentration came out at 0.1 µM.

With `Nc1nc(S)nc2c1nc(O)n2Cc1ccccc1`, the minimal effective concentration in the experiment listed under Mus musculus [2] was 10 µM.

As to `CCCSc1nc(N)c2nc(O)n(Cc3ccccc3)c2n1`, the minimal effective dose with Mus musculus [1] stood at 0.1 mg/kg. In addition, the minimal effective concentration in the experiment listed under Mus musculus [2] came out at 0.01 µM.

Regarding `NNc1nc2c(N)ncnc2n1Cc1ccccc1`, in the experiment listed under Mus musculus [2], the minimal effective concentration is more than 10 µM.

Turning to `CCSc1nc(N)c2nc(O)n(Cc3ccccc3)c2n1`, the minimal effective dose with Mus musculus [1] amounted to 0.1 mg/kg. For the same molecule, in the experiment filed under Mus musculus [2], the minimal effective concentration stood at 0.1 µM.

Regarding `Nc1ncnc2c1nc(I)n2Cc1ccccc1`, in the experiment filed under Mus musculus [2], the minimal effective concentration was more than 10 µM.

Consider `Nc1ncnc2c1nc(O)n2Cc1cccc2ccccc12`, for which, in the experiment filed under Mus musculus [2], the minimal effective concentration is 10 µM.

Regarding `COc1ccccc1Cn1c(O)nc2c(N)ncnc21`, the minimal effective concentration in the experiment listed under Mus musculus [2] was determined as 10 µM.

On to `COc1nc(N)c2nc(O)n(Cc3ccccc3)c2n1`, for which, in the experiment with Mus musculus [1], the minimal effective dose is more than 1 mg/kg. The minimal effective concentration in the experiment listed under Mus musculus [2] worked out at 0.1 µM.

On to `Nc1nc(O)nc2c1nc(O)n2Cc1ccccc1`, for which, in the experiment with Mus musculus [1], the minimal effective dose is 1 mg/kg. Besides, in the experiment listed under Mus musculus [2], the minimal effective concentration was found to be 0.1 µM.

For `CCCCCNc1nc(N)c2nc(O)n(Cc3ccccc3)c2n1`, in the experiment on Mus musculus [1], the minimal effective dose was found to be 0.3 mg/kg. For the same molecule, the minimal effective concentration in the experiment listed under Mus musculus [2] worked out at 0.1 µM.

For the molecule `Cc1ccc(Cn2c(O)nc3c(N)ncnc32)cc1`, the minimal effective concentration in the experiment listed under Mus musculus [2] was found to be 10 µM.

As to `CSc1nc2c(N)ncnc2n1Cc1ccccc1`, in the experiment filed under Mus musculus [2], the minimal effective concentration was more than 10 µM.

On to `Nc1ncnc2c1nc(S)n2Cc1ccccc1`, for which the minimal effective dose in the experiment on Mus musculus [1] was more than 30 mg/kg. In addition, in the experiment listed under Mus musculus [2], the minimal effective concentration was 10 µM.

`Nc1ncnc2c1nc(O)n2C1CCCC1`: the minimal effective concentration in the experiment listed under Mus musculus [2] is more than 10 µM.

For `CCCNc1nc(N)c2nc(O)n(Cc3ccccc3)c2n1`, the minimal effective dose in the experiment with Mus musculus [1] was 1 mg/kg. Also, the minimal effective concentration in the experiment listed under Mus musculus [2] turned out to be 0.1 µM.

Take `Nc1ncnc2c1nc(O)n2Cc1ccc(Cl)cc1`: the minimal effective dose in the experiment on Mus musculus [1] was 30 mg/kg. In addition, in the experiment filed under Mus musculus [2], the minimal effective concentration came out at 10 µM.

Turning to `CCCCn1c(O)nc2c(N)ncnc21`, in the experiment filed under Mus musculus [2], the minimal effective concentration was more than 10 µM.

On to `CNc1nc(N)c2nc(O)n(Cc3ccccc3)c2n1`, for which the minimal effective concentration in the experiment listed under Mus musculus [2] was 1 µM.

In the case of `Nc1ncnc2c1nc(O)n2Cc1ccccc1`, the minimal effective dose in the experiment on Mus musculus [1] amounted to 30 mg/kg. Moreover, the minimal effective concentration in the experiment listed under Mus musculus [2] turned out to be 10 µM.

For `CCCC[S+]([O-])c1nc(N)c2nc(O)n(Cc3ccccc3)c2n1` (centres undefined), in the experiment on Mus musculus [1], the minimal effective dose amounted to 1 mg/kg. Also, the minimal effective concentration in the experiment filed under Mus musculus [2] is 0.01 µM.

Turning to `Nc1ncnc2c1nc(O)n2CCc1ccccc1`, the minimal effective concentration in the experiment filed under Mus musculus [2] was more than 10 µM.

In the case of `Nc1ncnc2c1ncn2Cc1ccccc1` [9-BENZYL-9H-ADENINE], the minimal effective concentration in the experiment filed under Mus musculus [2] is more than 10 µM.

Take `CC(C)Cn1cnc2c(N)nc3ccccc3c21` [IMIQUIMOD]: in the experiment on Mus musculus [1], the minimal effective dose is 3 mg/kg. Also, in the experiment filed under Mus musculus [2], the minimal effective concentration was found to be 1 µM.

These data come from ChEMBL document CHEMBL1135670, “Discovery of 8-hydroxyadenines as a novel type of interferon inducer” (2002).
